core dimer inh = inhibitors of HCV core protein dimerization, primary screen, biochemical, TR-FRET, high-throughput; TR-FRET GST/Flag-core106 dimerization, 1536-well; inhibition, % at 5 µM; actives 0.33% (n = 300,000);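 active = inhibition above the mean of all tested compounds plus 3 SD, set per screening campaign, cut at about 45% in these data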
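System: GST-tagged and Flag-tagged HCV core protein residues 1-106 / Input: core106 proteins, GST 13.5 nM and Flag 17 nM / Buffer or medium: KF-containing HEPES buffer, pH 7.45, DTT, CHAPS, BSA / Probe or stimulus: Eu-anti-GST and XL665-anti-Flag labelled anti-tag antibodies / Schedule: 4 h, 22.5 °C incubation / Technique: TR-FRET 671 and 617 nm emission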
NadD inh = inhibitors of S. aureus NadD, primary screen, biochemical, colorimetric, uHTS; inhibition, % at 20 µM; Nicotinate-nucleotide adenylyltransferase NadD (Staphylococcus aureus N315); AID 602399, 2012; purified NadD enzyme, colorimetric absorbance read-out; actives 0.78% (n = 360,000); in the data active = inhibition above about 26%
rCAG binder = binders of r(CAG) RNA repeats, primary screen, biochemical, fluorescence; inhibition, % at 3 µM; r(CAG) RNA repeat, TO-PRO-1 dye displacement fluorescence; actives 1.3% (n = 370,000);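 active = inhibition above the plate cutoff, the mean of all test compounds on that plate plus 3 SD, cut at about 35% in these data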;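 also: higher means more dye released from RNA so lower well fluorescence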
ABHD5-PLIN5 inh = ABHD5-PLIN5 interaction inhibitors, primary screen, cell lysate, split luciferase complementation, luminescence | Split G. princeps luciferase complementation, 4 h | AID 602281, 2012 | Perilipin-5 (Homo sapiens) + 1-acylglycerol-3-phosphate O-acyltransferase ABHD5 (Homo … | inhibition, % at 4 µM | actives 0.78% (n = 360,000);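 active = inhibition above the mean inhibition across every tested compound plus 3 SD, cut at about 22% in these data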
rCAG binder conf = small molecules binding CAG repeat RNA – biochemical, fluorescence, confirmation. shares compounds with rCAG binder. r(CAG) RNA repeat, TO-PRO-1 dye displacement fluorescence. inhibition, % at 3 µM. actives 70% (n = 4,300). AID 652065, 2013;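 active = inhibition above a per-plate cutoff, the mean inhibition of sample wells plus 3 SD, cut at about 35% in these data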;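 also: loss of TO-PRO-1 fluorescence as compound displaces dye from 1x1 AA loop RNA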
dCAG dye counter = displacement of TO-PRO-1 from CAG DNA duplex, counter-screen for rCAG RNA repeat binder project, biochemical, fluorescence, TO-PRO-1 dye, d(CAG) DNA oligo | shares compounds with rCAG binder | d(CAG) DNA oligo TO-PRO-1 dye displacement | inhibition, % at 3 µM | actives 94% (n = 4,300);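 active = inhibition above its plate's cutoff, the mean test-well inhibition plus 3 SD, cut at about 4.8% in these data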;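 also: hits displace the dye from DNA and so lower well fluorescence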
Hits are given with their value. Compounds with a hit are over-represented: about 2.6% of the library has one in this group of screens.

For COCCCNC(=O)C[C@H]1C[C@@]2(C(=O)OC)C(=C[C@H](C(C)C)O[C@@H]2C2CC2)N(Cc2ccccc2)C1=O the results were rCAG binder inactive.
`O=C(COC(=O)c1ccc2ncsc2c1)NCc1ccccc1Cl` gave NadD inh inactive, rCAG binder inactive and ABHD5-PLIN5 inh inactive.
`COc1ccccc1NC(=O)c1nc(S(=O)(=O)Cc2ccccc2)ncc1Cl` gave core dimer inh inactive, NadD inh inactive, rCAG binder inactive and ABHD5-PLIN5 inh inactive.
O=C(/C=C/c1ccc(F)cc1)c1cc(Br)ccc1O was read as core dimer inh inactive, NadD inh inactive, rCAG binder inactive and ABHD5-PLIN5 inh inactive.
For O=C(O)c1ccccc1-c1ccccc1C(=O)Nc1ccc(F)cc1 the results were core dimer inh inactive, NadD inh inactive, rCAG binder inactive and ABHD5-PLIN5 inh inactive.
`NS(=O)(=O)c1ccc(NS(=O)(=O)c2ccc(NC(=O)c3ccc(-c4ccccc4)cc3)cc2)cc1` gave core dimer inh inactive, NadD inh inactive, rCAG binder 59, ABHD5-PLIN5 inh inactive, rCAG binder conf 72 and dCAG dye counter 39.
For CCOC(=O)C1(Cc2ccccc2)CCN(Cc2ccccc2[N+](=O)[O-])CC1 the results were rCAG binder inactive.
For CCCNC(=O)c1ccc2snnc2c1 the results were core dimer inh inactive, NadD inh inactive, rCAG binder inactive and ABHD5-PLIN5 inh inactive.
`CN(Cc1ccc(Cl)c(Cl)c1)C(c1cc2ccccc2o1)c1nnnn1C(C)(C)C` (configuration not stated) gave NadD inh inactive, rCAG binder inactive and ABHD5-PLIN5 inh inactive.
For COc1cc(C2C3=C(Nc4nc(N)[nH]c(=O)c42)c2ccccc2C3=O)ccc1O (configuration not stated) the results were core dimer inh inactive, NadD inh inactive, rCAG binder 61, ABHD5-PLIN5 inh inactive, rCAG binder conf inactive and dCAG dye counter 20.
`Cc1ccc2nc(-c3ccc(NC(=O)CCS(=O)(=O)c4ccccc4)cc3)sc2c1` gave core dimer inh inactive, NadD inh inactive, rCAG binder inactive and ABHD5-PLIN5 inh inactive.
For C=CCN1C(=O)[C@H](CC(=O)NCc2ccc(C)o2)[C@@]2(C(=O)OCC)CCCC=C12 the results were rCAG binder inactive.
Screening Cc1ccc(C)c(S(=O)(=O)C(C#N)c2nc3ccccc3nc2N2CC(C)OC(C)C2)c1 (configuration not stated) returned core dimer inh inactive, NadD inh inactive, rCAG binder 38, ABHD5-PLIN5 inh inactive, rCAG binder conf 75 and dCAG dye counter 41.
COC(=O)Cc1nnn2c1[C@H](C)[C@H](c1ccccc1Br)OC[C@@H]2c1ccccc1 was read as rCAG binder inactive.
`O=C(CN1C(=O)S/C(=C\C=C\c2ccccc2)C1=O)Nc1ccc(C(=O)O)cc1` gave core dimer inh inactive, NadD inh inactive, rCAG binder 54, ABHD5-PLIN5 inh inactive, rCAG binder conf 46 and dCAG dye counter 18.
For Cc1ccc(S(=O)(=O)N2[C@@H](c3ccc(Br)cc3)C(C(=O)O)=C[C@H]2C(C)(C)C)cc1 the results were NadD inh inactive, rCAG binder 47, ABHD5-PLIN5 inh inactive, rCAG binder conf 54 and dCAG dye counter 16.
C[C@H](CO)N1C[C@H](C)[C@@H](CN(C)C(=O)Nc2ccc(C(F)(F)F)cc2)OCc2cn(nn2)CCCC1=O was read as rCAG binder inactive.
Screening CCC(Sc1nc(-c2cccc(OC)c2)c(C#N)c(=O)[nH]1)C(=O)Nc1nnc(C(C)C)s1 (configuration not stated) returned core dimer inh inactive, NadD inh inactive, rCAG binder 75, ABHD5-PLIN5 inh inactive, rCAG binder conf 75 and dCAG dye counter 38.
`Cc1ccc(S(=O)(=O)Nn2c(O)c(C=C3N=c4ccccc4=N3)sc2=S)cc1` gave core dimer inh inactive, NadD inh inactive, rCAG binder 94, ABHD5-PLIN5 inh inactive, rCAG binder conf 88 and dCAG dye counter 60.
O/N=C/c1cc(Br)ccc1OCc1ccccc1F was read as core dimer inh inactive, NadD inh inactive, rCAG binder inactive and ABHD5-PLIN5 inh inactive.
O=c1[nH]c(S)c(/C=C2\C=Nc3ccccc32)s1 was read as core dimer inh inactive, NadD inh inactive, rCAG binder inactive and ABHD5-PLIN5 inh inactive.
`CC(C)c1nn2c(N)c(/C=C3\C=Nc4ccccc43)c(=O)nc2s1` gave core dimer inh inactive, NadD inh inactive, rCAG binder 40, ABHD5-PLIN5 inh inactive, rCAG binder conf 41 and dCAG dye counter 10.
`CSc1nnc(N2C(=O)C(O)=C(C(=O)c3ccc(C)o3)C2c2ccc(C)cc2)s1` (configuration not stated) gave core dimer inh inactive, NadD inh inactive, rCAG binder 39, ABHD5-PLIN5 inh inactive, rCAG binder conf inactive and dCAG dye counter 5.6.
CC(/C=C\c1ccccc1)=C/C(=O)O was read as core dimer inh inactive, NadD inh inactive, rCAG binder inactive and ABHD5-PLIN5 inh inactive.
`COc1ccc(Cc2nnc(SCC(=O)Nc3cc(Cl)ccc3OC)[nH]c2=O)cc1` gave core dimer inh inactive, NadD inh inactive, rCAG binder 51, ABHD5-PLIN5 inh inactive, rCAG binder conf 50 and dCAG dye counter 16.
Screening COc1cc(/C=C/C(=O)O)ccc1OS(=O)(=O)c1c(C)cc(C)cc1C returned NadD inh inactive, rCAG binder 36, ABHD5-PLIN5 inh inactive, rCAG binder conf inactive and dCAG dye counter 9.4.
For O=C(COC(=O)CCN1C(=O)/C(=C\C=C\c2ccccc2)SC1=S)Nc1cc(F)ccc1F the results were core dimer inh 60, NadD inh 35, rCAG binder 38, ABHD5-PLIN5 inh inactive, rCAG binder conf inactive and dCAG dye counter 14.
Screening CCOc1cc2c(c3c1C(c1ccccc1)N(S(=O)(=O)c1ccc(C)cc1)C3)C(=O)C=CC2=O (configuration not stated) returned NadD inh 46, rCAG binder 60, ABHD5-PLIN5 inh inactive, rCAG binder conf 54 and dCAG dye counter 25.
For COc1ccccc1CCn1cnc(-c2cccc(Cl)c2)c1CC(C)C the results were rCAG binder inactive.
O=C1CCC(c2ccccc2)c2ccccc21 (configuration not stated) was read as core dimer inh inactive, NadD inh inactive, rCAG binder inactive and ABHD5-PLIN5 inh inactive.

Screening data: PubChem, several laboratories
